KCNK9 block: inhibitors of human KCNK9 two-pore domain potassium channel; Q9NPC2; HEK293 KCNK9, FluxOR thallium flux fluorescence; active compounds read low; B-score at 10 µM; hit rate 1.2% among 310,000; AID 488922;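 active means ratio B-score over 3 SD below the library mean, with starting fluorescence within 5 SD of its mean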;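 further: negative B-score means less thallium flux so channel inhibition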
KCNQ1 pot: potentiates or activates the human KCNQ1 potassium channel. CHO-K1 KCNQ1, thallium flux FluxOR fluorescence; active compounds read high. AID 2648. hit rate 0.35% among 310,000. P51787. B-score at 10 µM;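 active means fluorescence ratio B-score, a plate-corrected score, at least three library SD, with initial intensity B-score within 5 SD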
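Schedule – 37 °C overnight plating, 90-min dark dye load, 20-min compound pretreatment · System – stable KCNQ1 CHO-K1 line · Probe or stimulus – thallium- and potassium-containing depolarizing buffer · Measured by – kinetic FluxOR fluorescence, 10 s baseline plus 110 s post-stimulus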
KCNK3 block: human KCNK3 channel inhibition, primary screen; B-score at 10 µM; AID 602410; hit rate 0.84% among 340,000; CHO-KCNK3 thallium flux, FluxOR fluorescence; active compounds read low; O14649;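 active means B-score under library mean minus 4 SD, starting fluorescence ratio at most library mean plus 5 SD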;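 further: more negative B-score means stronger inhibition of thallium flux through KCNK3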
Target sequence (O14649 whole entry, looked up): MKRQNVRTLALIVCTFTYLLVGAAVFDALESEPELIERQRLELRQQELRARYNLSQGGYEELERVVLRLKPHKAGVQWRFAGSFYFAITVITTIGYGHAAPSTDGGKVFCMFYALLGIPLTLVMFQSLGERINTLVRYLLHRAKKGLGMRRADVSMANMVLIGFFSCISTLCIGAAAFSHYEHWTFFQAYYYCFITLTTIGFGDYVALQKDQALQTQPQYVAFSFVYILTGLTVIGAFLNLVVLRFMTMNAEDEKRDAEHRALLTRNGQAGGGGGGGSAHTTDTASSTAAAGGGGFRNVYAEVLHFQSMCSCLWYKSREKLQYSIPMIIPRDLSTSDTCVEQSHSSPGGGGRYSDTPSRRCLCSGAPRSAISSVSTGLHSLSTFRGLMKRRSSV
hERG protect: compounds protecting human hERG from proarrhythmic drug block. AID 1511. activation (rescue from dofetilide block), less the hit threshold, % at 10 µM. Q12809. CHO-hERG, FluxOR thallium flux, dofetilide IC70 present. hit rate 0.51% among 310,000;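 active means activation above the mean of controls blocked by dofetilide plus 5 SD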;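 further: thallium influx through hERG after potassium depolarization seen as dye fluorescence rise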
KCNQ1 inh: inhibitors of human KCNQ1 potassium channel. hit rate 1.3% among 310,000. B-score at 10 µM. P51787. CHO-K1 KCNQ1, FluxOR thallium flux fluorescence; active compounds read high;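 active means compounds whose thallium flux B-score, printed positive for inhibition, exceeds three library SD while starting fluorescence stays within three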;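 further: channel opened by potassium depolarization with thallium stimulus after 20 min compound exposure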
KCNK9 block conf: human KCNK9 inhibitor confirmation. shares compounds with KCNK9 block. HEK293 KCNK9 cells, FluxOR thallium flux fluorescence. inhibition, % at 10 µM. hit rate 43% among 4,900. AID 492992;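 active means thallium signal inhibited by more than 5 SD of the compound-free buffer control wells, on both duplicate plates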
Kir2-1 spec: tests whether KCNK9 modulators also affect mouse Kir2.1; AID 492993; hit rate 4% among 4,900; inhibition, % at 10 µM; shares compounds with KCNK9 block; Kir2.1 cells, FluxOR thallium flux fluorescence;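 active means thallium signal drop more than 5 SD beyond the mean of the no-compound control wells, seen in both duplicate plates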;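 further: signal is fluorescence rise after thallium addition divided by baseline fluorescence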
HEK293 Tl ctr: second check of KCNK9 modulator effects in non-induced HEK293 cells. hit rate 40% among 4,900. FluxOR thallium flux. inhibition, % at 10 µM. shares compounds with KCNK9 block;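 active means thallium signal drop beyond 5 SD of the untreated control mean, on both duplicate plates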
Hits are given with their value; . = inactive; / = no result given. Most compounds without a hit are left out; they make up all but 3.1% or so of the library.

SMILES	KCNK9 block	KCNQ1 pot	KCNK3 block	hERG protect	KCNQ1 inh	KCNK9 block conf	Kir2-1 spec	HEK293 Tl ctr
O=C(NC1CCCCC1)C(c1ccncc1)N(C(=O)c1csnn1)c1ccccc1F (centres undefined)	.	.	.	.	.	/	/	/
CCCCNC(=O)c1onc(CSc2ccc(Cl)cc2)c1C(=O)NCCCC	.	.	.	.	.	/	/	/
COc1ccc(OC)c(C(C[N+](=O)[O-])c2c(C)cc3ccccn23)c1 (centres undefined)	-17.3	.	.	.	.	58.0%	.	28.5%
CC(C)(C)c1ccc(CNC(=O)c2ccc3c(c2)NC(=O)CO3)cc1	.	.	.	.	.	/	/	/
Cc1ccc(C(=O)NC(C)c2ccc(F)cc2)cc1 (centres undefined)	.	.	.	.	.	/	/	/
CN(NC(=O)c1ccccc1F)c1ncccc1[N+](=O)[O-]	.	.	.	.	.	/	/	/
Cc1cc(Br)ccc1NC(=O)CN(C)C(=O)c1cccc(S(=O)(=O)N2CCN(C)CC2)c1	/	/	.	/	/	/	/	/
O=C1CC(N2CCN(S(=O)(=O)c3ccc(Cl)cc3)CC2)C(=O)N1CCc1ccccc1 (centres undefined)	.	.	.	.	.	/	/	/
CCOc1ccccc1NC(=O)Cc1coc2ccc(C)cc12	-11	.	.	.	.	25%	.	43%
Cn1c(=O)c(C(=O)NCCCc2ccccc2)c(O)c2ccccc21	.	.	.	.	.	.	.	27.5%
COc1cc(-c2nc(-c3ccccc3)c(-c3cc([N+](=O)[O-])ccc3C)[nH]2)cc(OC)c1OC	-13.5	.	-11.5	.	9	60.0%	.	23.5%
O=C(NCc1ccccc1)c1onc(CSc2ccc(F)cc2)c1C(=O)NCc1ccccc1	.	.	.	.	.	.	.	.
COc1ccc(CN2CCN(Cc3cccc(Oc4ccccc4)c3)CC2)c(OC)c1OC	.	.	.	.	.	.	.	.
COc1cccc(C=O)c1OCCN1C(=O)c2ccccc2C1=O	.	.	.	.	.	/	/	/
O=C(CSc1nc2ccccc2c(=O)n1-c1ccc(OC(F)F)cc1)NC1CC1	/	/	.	/	/	/	/	/
Cc1ccc(C2(C)NC(=O)N(CC(=O)Nc3cc(S(=O)(=O)N4CCOCC4)ccc3OC(C)C)C2=O)cc1 (centres undefined)	/	/	.	/	/	/	/	/
Cc1ccc(NC(=O)c2cc(-c3ccccc3)nn2-c2ccccc2)cc1	.	.	.	.	.	.	.	.
S=c1[nH]nc(-c2cc3c(s2)-c2ccccc2CC3)o1	.	71	.	134	.	.	.	.
O=C(COc1ccccc1[N+](=O)[O-])Nc1ccccc1N1CCCCC1	.	.	.	.	.	/	/	/
COc1cccc(CC2(CO)CCCN(C/C=C/c3ccccc3OC)C2)c1 (centres undefined)	.	.	.	.	.	/	/	/
Cc1cccc(OCCC(=O)Nc2ccc(S(=O)(=O)N3CCCC3)cc2)c1	.	.	.	.	.	/	/	/
Cc1nn(-c2ccccc2)c2c1C(c1ccccc1)C(C#N)=C(N)O2 (centres undefined)	.	.	.	.	.	/	/	/
O=C1ON=C(c2ccccc2)/C1=C/c1ccc(O)cc1	.	.	.	.	.	.	.	.
O=S(=O)(c1ccccc1F)N1CCN(CCc2ccccc2)CC1	.	.	.	.	.	.	.	.
CCOC(CCNC(=O)c1cn(CC(C)C)c(=O)c2c1c1ccccc1n2C)OCC	.	.	.	.	.	/	/	/
CC1CCCN(c2nc(-c3cccnc3)nc3scc(-c4ccccc4)c23)C1 (centres undefined)	-9.1	.	.	.	.	35%	.	35%
CCOc1ccccc1CNC(=O)CCc1cn(CC)c2ccccc12	.	.	.	.	.	.	.	.
COc1cc(/C=C2\C(=N)N3N=CSC3=NC2=O)ccc1OS(=O)(=O)c1ccccc1[N+](=O)[O-]	.	.	.	.	.	.	.	.
O=c1c2ccccc2nc(SCc2cccc(F)c2)n1Cc1ccco1	-15.7	.	.	.	.	55.0%	.	53.5%

From PubChem BioAssay
